Data taken from ChEMBL document CHEMBL4342513, “Implementation of the CYP Index for the Design of Selective Tryptophan-2,3-dioxygenase Inhibitors” (ACS Med Chem Lett, 2020).
In brackets after ≈: the same amount, converted by molar mass. One block for each compound: values may come before it.

Assays:
[1] = target: T1, Tryptophan 2,3-dioxygenase (Homo sapiens, UniProt P48775); assay: Inhibition of recombinant human TDO using L-tryptophan as substrate preincubated for 5 mins followed by substrate addition and measured after 15 mins by RapidFire-Mass spectrometry
T1 sequence (P48775 whole entry): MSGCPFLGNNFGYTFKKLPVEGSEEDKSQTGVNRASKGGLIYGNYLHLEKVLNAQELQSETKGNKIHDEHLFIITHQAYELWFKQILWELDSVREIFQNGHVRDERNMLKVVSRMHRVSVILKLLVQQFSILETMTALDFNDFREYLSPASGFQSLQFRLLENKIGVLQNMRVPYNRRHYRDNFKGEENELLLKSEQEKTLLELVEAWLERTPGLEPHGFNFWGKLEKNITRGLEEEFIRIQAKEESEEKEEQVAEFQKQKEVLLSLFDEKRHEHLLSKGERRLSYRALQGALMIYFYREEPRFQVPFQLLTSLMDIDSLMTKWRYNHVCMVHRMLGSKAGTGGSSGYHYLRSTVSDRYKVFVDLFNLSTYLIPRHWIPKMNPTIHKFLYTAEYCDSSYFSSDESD

[2] = target: T1, Tryptophan 2,3-dioxygenase; assay: Inhibition of TDO in human SW48 cells after 24 hrs by NFK green reagent based assay; format: cell-based
[3] = Lipophilicity, log D of compound at pH 7.4; format: physicochemical; conditions: buffer
Homo sapiens [4] = organism: Homo sapiens; assay: Selectivity index, ratio of IC50 for inhibition of CYP3A4 (unknown origin) to EC50 for inhibition of EC50 for inhibition of TDO in human SW48 cells; format: cell-based
[5] = Oral bioavailability in mouse at 1 mg/kg dosed as cassette formulation; format: ADME, organism-based; conditions: in vivo
Homo sapiens [6] = organism: Homo sapiens; assay: Selectivity index, ratio of EC50 for inhibition of IDO1 in human A172 cells in presence of IFNgamma to EC50 for inhibition of TDO in human SW48 cells; format: cell-based
[7] = Clearance in rat liver microsomes; format: ADME, Microsome
Procedure, shortened: (§1)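 Clearance was measured in liver microsome incubations from human, rat and mouse. It is expressed as scaled clearance in mL/min/kg.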

[8] = target: Indoleamine 2,3-dioxygenase 1 (Homo sapiens, UniProt P14902); assay: Inhibition of IDO1 in human A172 cells after 24 hrs in presence of IFNgamma by NFK green reagent based assay; format: cell-based
Indoleamine 2,3-dioxygenase 1, sequence (P14902 whole entry): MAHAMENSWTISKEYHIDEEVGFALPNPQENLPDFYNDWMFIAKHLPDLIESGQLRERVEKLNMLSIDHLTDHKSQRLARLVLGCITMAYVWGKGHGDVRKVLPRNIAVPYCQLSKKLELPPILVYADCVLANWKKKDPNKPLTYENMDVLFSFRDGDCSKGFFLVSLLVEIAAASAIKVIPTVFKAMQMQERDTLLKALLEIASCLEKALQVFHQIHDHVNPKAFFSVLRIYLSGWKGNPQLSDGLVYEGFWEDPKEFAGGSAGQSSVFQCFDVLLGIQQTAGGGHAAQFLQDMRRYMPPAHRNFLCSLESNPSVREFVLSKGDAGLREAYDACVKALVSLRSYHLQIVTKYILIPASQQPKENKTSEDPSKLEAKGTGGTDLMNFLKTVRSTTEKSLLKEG

Cytochrome P450 3A4 = Cytochrome P450 3A4 (Homo sapiens, UniProt P08684); assay: Inhibition of CYP3A4 (unknown origin); format: ADME
Cytochrome P450 3A4, sequence (P08684 whole entry): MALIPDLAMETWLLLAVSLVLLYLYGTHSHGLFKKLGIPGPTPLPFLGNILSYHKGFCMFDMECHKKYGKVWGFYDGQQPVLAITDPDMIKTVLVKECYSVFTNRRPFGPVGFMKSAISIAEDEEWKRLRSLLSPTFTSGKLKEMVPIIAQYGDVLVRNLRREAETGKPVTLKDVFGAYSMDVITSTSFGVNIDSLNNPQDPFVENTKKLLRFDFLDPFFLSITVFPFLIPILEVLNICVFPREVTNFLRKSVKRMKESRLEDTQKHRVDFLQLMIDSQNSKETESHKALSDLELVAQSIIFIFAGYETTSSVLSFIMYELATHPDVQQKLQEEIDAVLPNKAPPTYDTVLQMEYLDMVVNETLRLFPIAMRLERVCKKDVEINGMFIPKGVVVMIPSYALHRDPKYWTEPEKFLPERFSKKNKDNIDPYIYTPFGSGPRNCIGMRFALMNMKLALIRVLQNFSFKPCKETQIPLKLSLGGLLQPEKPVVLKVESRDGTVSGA

[9] = Apparent permeability across apical to basolateral side in MDCK cells; format: ADME, cell-based, Canis lupus familiaris; conditions: dog
[10] = Unbound clearance in mouse plasma; format: ADME, cell-free
[11] = AUC (infinity) in mouse; format: ADME, organism-based; set-up: time infinity; conditions: in vivo
[12] = Volume of distribution at steady state in mouse; format: ADME, organism-based; conditions: in vivo, read-out: Vdss
[13] = Half life in mouse; format: ADME, organism-based; conditions: in vivo
[14] = Clearance in iv dosed mouse plasma; format: ADME, organism-based
Procedure, shortened: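 Compounds were given to mice as discrete (single-compound) intravenous doses. Plasma clearance (CLp) is expressed in mL/min/kg.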

[15] = Protein binding in mouse plasma assessed as unbound fraction; format: ADME, cell-free
[16] = Kinetic solubility of compound; format: physicochemical; conditions: read-out: Kinetic_solubility
[17] = Clearance in mouse liver microsomes; format: ADME, Microsome; procedure, shortened: as §1
[18] = Clearance in human liver microsomes; format: ADME, Microsome; procedure, shortened: as §1
[19] = target: T1, Tryptophan 2,3-dioxygenase; assay: Inhibition of TDO (unknown origin)
Mus musculus [20] = assay: In vivo inhibition of TDO in mouse assessed as blood tryptophan levels by measuring AUC at 30 mg/kg (reference value: 570 microM.hr); format: functional, organism-based
Procedure, shortened: (§2)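 Mouse pharmacodynamic study with escalating doses up to 100 mg/kg and a vehicle-treated comparison group. Blood tryptophan concentration was followed over time.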

Mus musculus [21] = assay: In vivo inhibition of TDO in mouse assessed as blood tryptophan levels by measuring Cmax at 30 mg/kg (reference value: 340 microM); format: functional, organism-based; set-up: dose 30 mg/kg; procedure, shortened: as §2
[22] = Cmax in mouse at 10 mg/kg; format: ADME, organism-based; set-up: dose 10 mg/kg; conditions: in vivo
[23] = Cmax in mouse at 100 mg/kg; format: ADME, organism-based; set-up: dose 100 mg/kg; conditions: in vivo
[24] = AUC (infinity) in mouse at 30 mg/kg; format: ADME, organism-based; set-up: dose 30 mg/kg, time infinity; conditions: in vivo
Mus musculus [25] = assay: In vivo inhibition of TDO in mouse assessed as blood tryptophan levels by measuring AUC at 100 mg/kg (reference value: 570 microM.hr); format: functional, organism-based; procedure, shortened: as §2
Mus musculus [26] = assay: In vivo inhibition of TDO in mouse assessed as blood tryptophan levels by measuring Cmax at 10 mg/kg (reference value: 340 microM); format: functional, organism-based; set-up: dose 10 mg/kg; procedure, shortened: as §2
Mus musculus [27] = assay: In vivo inhibition of TDO in mouse assessed as blood tryptophan levels by measuring AUC at 10 mg/kg (reference value: 570 microM.hr); format: functional, organism-based; procedure, shortened: as §2
[28] = Cmax in mouse at 30 mg/kg; format: ADME, organism-based; set-up: dose 30 mg/kg; conditions: in vivo
Mus musculus [29] = assay: In vivo inhibition of TDO in mouse assessed as blood tryptophan levels by measuring Cmax at 100 mg/kg (reference value: 340 microM); format: functional, organism-based; set-up: dose 100 mg/kg; procedure, shortened: as §2
[30] = AUC (infinity) in mouse at 10 mg/kg; format: ADME, organism-based; set-up: dose 10 mg/kg, time infinity; conditions: in vivo
[31] = AUC (infinity) in mouse at 100 mg/kg; format: ADME, organism-based; set-up: dose 100 mg/kg, time infinity; conditions: in vivo
[32] = Oral bioavailability in mouse at 5 mg/kg; format: ADME, organism-based; conditions: in vivo

IC50 [1]: 60 nM
Compound: OCCC1c2ccccc2-n2cncc21 (stereo unspecified)

EC50 [2]: 71 nM
logD [3]: 2.3
Compound: CC(C)([C@H](O)c1ncco1)[C@H]1c2ccccc2-c2cncn21
Ratio IC50/EC50 (Homo sapiens [4]): < 2

bioavailability [5]: < 5%
CLhep predicted [7]: 33 mL/min/kg
EC50 [8]: 4600 nM
IC50 (Cytochrome P450 3A4): 8200 nM
Papp A→B [9]: 23 ×10⁻⁶ cm/s
CL free [10]: 230 mL/min/kg
AUC ([11]; BLD = below limit of detection): Bld
EC50 [2]: 54 nM
Vd [12]: 1.1 L/kg
half-life [13]: 12.6 min
clearance [14]: 63 mL/min/kg
fraction unbound [15]: 0.27
solubility kinetic [16]: 165 µM (≈ 48.6 µg/mL)
CLhep predicted [17]: 45 mL/min/kg
CLhep predicted [18]: < 3.9 mL/min/kg
Compound: O[C@@H]1c2nonc2CC[C@H]1[C@H]1c2ccccc2-c2cncn21
Ratio EC50 (Homo sapiens [6]): 85
Ratio IC50/EC50 (Homo sapiens [4]): 150

IC50 [19]: > 10000 nM
Compound: NS(=O)(=O)NCCNc1nonc1C(=NO)Nc1ccc(F)c(Br)c1 [EPACADOSTAT]

IC50 [1]: 7000 nM
Compound: OCCC1c2ccccc2-c2cnsc21 (stereo unspecified)

bioavailability [5]: 68%
Cmax [22]: 4.1 µM
CLhep predicted [7]: 38 mL/min/kg
Cmax [23]: 70 µM
AUC(0-inf) [24]: 35 µM·h
EC50 [8]: 1400 nM
IC50 (Cytochrome P450 3A4): 2400 nM
Papp A→B [9]: 11 ×10⁻⁶ cm/s
CL free [10]: 410 mL/min/kg
AUC(0-inf) [11]: 0.34 µM·h
EC50 [2]: 50 nM
Cmax [28]: 21.2 µM
AUC(0-inf) [30]: 5 µM·h
Vd [12]: 1.4 L/kg
half-life [13]: 37.2 min
clearance [14]: 29 mL/min/kg
fraction unbound [15]: 0.07
AUC(0-inf) [31]: 210 µM·h
solubility kinetic [16]: 139 µM (≈ 42.2 µg/mL)
CLhep predicted [17]: 71 mL/min/kg
bioavailability [32]: 78%
CLhep predicted [18]: 6.9 mL/min/kg
Compound: O[C@@H]1c2cnccc2CC[C@H]1[C@H]1c2ccccc2-c2cncn21
AUC (Mus musculus [20]): 229000 ng·h/mL
Cmax (Mus musculus [21]): 560 µM
Ratio EC50 (Homo sapiens [6]): 28
AUC (Mus musculus [25]): 404000 ng·h/mL
Cmax (Mus musculus [26]): 420 µM
AUC (Mus musculus [27]): 139000 ng·h/mL
Cmax (Mus musculus [29]): 540 µM
Ratio IC50/EC50 (Homo sapiens [4]): 48

bioavailability [5]: 140%
CLhep predicted [7]: 37 mL/min/kg
IC50 (Cytochrome P450 3A4): > 10000 nM
Papp A→B [9]: 13 ×10⁻⁶ cm/s
CL free [10]: 310 mL/min/kg
AUC(0-inf) [11]: 0.81 µM·h
EC50 [2]: 130 nM
Vd [12]: 1.1 L/kg
half-life [13]: 46.8 min
clearance [14]: 28 mL/min/kg
fraction unbound [15]: 0.09
solubility kinetic [16]: 149 µM (≈ 43.6 µg/mL)
CLhep predicted [17]: 45 mL/min/kg
bioavailability [32]: 70%
CLhep predicted [18]: < 3.9 mL/min/kg
Compound: O[C@@H]1c2ccnn2CC[C@H]1[C@H]1c2ccccc2-c2cncn21
Ratio EC50 (Homo sapiens [6]): 35
Ratio IC50/EC50 (Homo sapiens [4]): > 77

EC50 [2]: ≤ 32 nM
Compound: C[C@H]([C@H](O)c1ccccc1)[C@H]1c2ccccc2-c2cncn21

CLhep predicted [7]: 47 mL/min/kg
EC50 [8]: 240 nM
CLhep predicted [17]: 75 mL/min/kg
CLhep predicted [18]: 11 mL/min/kg
Compound: O[C@@H]1c2ccccc2CC[C@H]1[C@H]1c2ccccc2-c2cncn21

IC50 [1]: 20 nM
Compound: OCCC1c2ccccc2-c2cncn21 (stereo unspecified)

EC50 [8]: 1600 nM
IC50 (Cytochrome P450 3A4): 600 nM
EC50 [2]: 72 nM
logD [3]: 1.3
Compound: O[C@@H]1COCC[C@H]1[C@H]1c2ccccc2-c2cncn21
Ratio EC50 (Homo sapiens [6]): 22
Ratio IC50/EC50 (Homo sapiens [4]): 8.3

CLhep predicted [7]: 19 mL/min/kg
EC50 [8]: 13000 nM
IC50 (Cytochrome P450 3A4): 3300 nM
EC50 [2]: 380 nM
CLhep predicted [17]: 46 mL/min/kg
CLhep predicted [18]: < 3.9 mL/min/kg
Compound: Cn1ncc2c1CC[C@@H]([C@H]1c3ccccc3-c3cncn31)[C@@H]2O
Ratio EC50 (Homo sapiens [6]): 34
Ratio IC50/EC50 (Homo sapiens [4]): 9

EC50 [8]: 2900 nM
IC50 (Cytochrome P450 3A4): 650 nM
logD [3]: 1.5
Compound: O[C@@H]1CCOC[C@H]1[C@H]1c2ccccc2-c2cncn21
Ratio EC50 (Homo sapiens [6]): 14
Ratio IC50/EC50 (Homo sapiens [4]): 3.1

CLhep predicted [7]: 46 mL/min/kg
EC50 [8]: 800 nM
IC50 (Cytochrome P450 3A4): < 100 nM
CLhep predicted [17]: 67 mL/min/kg
CLhep predicted [18]: 11 mL/min/kg
Compound: O[C@@H]1c2ccncc2CC[C@H]1[C@H]1c2ccccc2-c2cncn21
Ratio EC50 (Homo sapiens [6]): 17
Ratio IC50/EC50 (Homo sapiens [4]): < 2

CLhep predicted [7]: 46 mL/min/kg
EC50 [8]: 1300 nM
IC50 (Cytochrome P450 3A4): 2800 nM
EC50 [2]: 65 nM
CLhep predicted [17]: 81 mL/min/kg
CLhep predicted [18]: 6.9 mL/min/kg
Compound: CS(=O)(=O)c1ccc2c(c1)CC[C@@H]([C@H]1c3ccccc3-c3cncn31)[C@@H]2O
Ratio EC50 (Homo sapiens [6]): 20
Ratio IC50/EC50 (Homo sapiens [4]): 43

CLhep predicted [7]: 6.1 mL/min/kg
EC50 [8]: > 25000 nM
IC50 (Cytochrome P450 3A4): > 10000 nM
EC50 [2]: 7400 nM
CLhep predicted [17]: 14 mL/min/kg
CLhep predicted [18]: < 3.9 mL/min/kg
Compound: O[C@@H]1c2nncn2CC[C@H]1[C@H]1c2ccccc2-c2cncn21
Ratio EC50 (Homo sapiens [6]): > 3
Ratio IC50/EC50 (Homo sapiens [4]): > 1

EC50 [8]: 20000 nM
logD [3]: 1.4
Compound: CN1CC[C@@H]([C@H]2c3ccccc3-c3cncn32)[C@H](O)C1
Ratio EC50 (Homo sapiens [6]): 14
